Measured values published in ChEMBL document CHEMBL5532699, “Design, docking optimization, and evaluation of biotin-PEG4-1,8-naphthalimide as a potent and safe antitumor agent with dual targeting of ferroptosis and DNA” (RSC Med Chem, 2024).
Activity calls are given as the source filed them. The calls are words filed in the database; no cut-off is given here.

Legend:
MGC-803 [1] = assay: Induction of cell cycle arrest in human MGC-803 cells assessed as accumulation of cells at G2/M phase at 50 uM incubated for 24 hrs by PI staining based flow cytometry (Rvb=12.91%); type: functional
U-251 [2] = assay: Antiproliferative activity against human U-251 cells incubated for 48 hrs by MTT assay; type: functional, cell-based; settings: U-251, 48 h
Procedure, shortened: (§1)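 Monolayer cells in DMEM with 10% FBS, penicillin and streptomycin, 37°C, 5% CO2. Exponentially growing cells were seeded in 96-well plates and exposed to compound for 48 h. MTT was then added for 4 h at 37°C. Medium was removed, formazan dissolved in DMSO, and OD read at 490 nm. Each plate had five replicate wells, and assays were repeated three times per line.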

MGC-803 [3] = assay: Antiproliferative activity against human MGC-803 cells incubated for 48 hrs by MTT assay; type: functional, cell-based; settings: MGC-803, 48 h
Procedure, shortened: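 Cells kept as monolayers in DMEM with 10% FBS, streptomycin and penicillin, 37°C, 5% CO₂. Exponentially growing cells seeded in 96-well plates, exposed 48 h, then MTT (10 mg/mL stock) for 4 h at 37°C. Medium removed, formazan dissolved in DMSO, OD read at 490 nm. Five wells per condition; each cell line run three times.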

A549 = assay: Antiproliferative activity against human A549 cells incubated for 48 hrs by MTT assay; type: functional, cell-based; settings: A549, 48 h; procedure, shortened: as §1
[4] = Cytotoxicity against HK-2 cells incubated for 48 hrs by MTT assay; type: toxicity, cell-based; settings: human; procedure, shortened: as §1
[5] = Cytotoxicity against HUVEC cells incubated for 48 hrs by MTT assay; type: toxicity, cell-based; settings: human; procedure, shortened: as §1
MGC-803 [6] = assay: Effect on FACL4 protein expression in human MGC-803 cells at 25 to 50 uM incubated for 24 hrs by Western blot analysis; type: functional, cell-based; settings: dose 25-50 µM
Procedure, shortened: (§2)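 MGC-803 cells treated 25 or 50 μM for 24 h, lysed in ice-cold 1% SDS/Tris-HCl pH 7.5 buffer with EDTA, NaCl and protease inhibitors, spun 12,000g 18 min. Protein quantified by BCA; 40–50 μg resolved on 10% SDS-PAGE, transferred to PVDF, milk-blocked 2 h, primary antibody overnight, HRP secondary 1 h at RT. ECL detection with densitometry.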

[7] = Metabolic stability in male CD-1 mouse liver microsomes assessed as half life at 2 uM incubated for 60 min in the presence of NADPH by LC-MS/MS analysis; type: ADME, Microsome
Procedure, shortened: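 Male CD-1 mouse liver microsomes at 0.5 mg/mL final in 100 mM phosphate buffer, pH 7.4. Mixture was preincubated with 1 mM NADPH (PBS only for the negative control) for 10 min at 37°C. Reaction was started with test compound at 2 µM final. Aliquots were taken at 0.5, 15, 30, 45 and 60 min into cold methanol with internal standard, centrifuged, and the supernatant analysed by LC-MS/MS.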

MGC-803 [8] = assay: Induction of ferroptosis in human MGC-803 cells assessed as reduction of GPX4 protein expression level at 25 to 50 uM incubated for 24 hrs by Western blot analysis; type: functional, cell-based; settings: dose 25-50 µM; procedure, shortened: as §2
MGC-803 [9] = assay: Antitumor activity against human MGC-803 cells xenografted in nude mouse assessed as tumor inhibition ratio at 48 mg/kg, ip administered once every two days for 21 days relative to control; type: functional; settings: MGC-803, 504 h, time 21 day
Procedure, shortened: (§3)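 1×10^6 tumor cells injected s.c. into the right flank of nude mice. At mean tumor volume 60–80 mm³, animals randomized to vehicle or treatment groups (n = 6). Compound in 5% v/v DMSO/saline given i.p. every 2 days. Tumor size and weight recorded; volume = lw²/2 from length and width. Body weight tracked as the systemic toxicity index.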

[10] = Toxicity in nude mouse xenografted with human MGC-803 cells assessed as pathological changes in heart at 12 to 48 mg/kg, ip administered once every two days for 21 days by H and E staining based analysis; type: organism-based; settings: in vivo, 504 h, dose 12-48 mg/kg, time 21 day
Procedure, shortened: (§4)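 Nude mice carrying s.c. xenografts (1×10^6 cells, right flank) randomized at 60–80 mm³ (n = 6), dosed i.p. every 2 days in 5% v/v DMSO/saline. Major organs examined by H&E staining at 200× magnification.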

MGC-803 [11] = assay: Antitumor activity against human MGC-803 cells xenografted in nude mouse assessed as tumor inhibition ratio at 24 mg/kg, ip administered once every two days for 21 days relative to control; type: functional; settings: MGC-803, 504 h, time 21 day; procedure, shortened: as §3
U-251 [12] = assay: Antitumor activity against human U-251 cells xenografted in nude mouse assessed as tumor inhibition ratio at 24 mg/kg, ip administered once every two days for 21 days relative to control; type: functional; settings: U-251, 504 h, time 21 day; procedure, shortened: as §3
U-251 [13] = assay: Antitumor activity against human U-251 cells xenografted in nude mouse assessed as tumor inhibition ratio at 48 mg/kg, ip administered once every two days for 21 days relative to control; type: functional; settings: U-251, 504 h, time 21 day; procedure, shortened: as §3
[14] = Toxicity in nude mouse xenografted with human U-251 cells assessed as pathological changes in lung at 24 to 48 mg/kg, ip administered once every two days for 21 days by H and E staining based analysis; type: organism-based; settings: in vivo, 504 h, dose 24-48 mg/kg, time 21 day; procedure, shortened: as §4
MGC-803 [15] = assay: Induction of DNA damage in human MGC-803 cells assessed as increase in phosphorylated H2AX protein level at Ser139 residue at 25 to 50 uM incubated for 24 hrs by Western blot analysis; type: functional, cell-based; settings: dose 25-50 µM; procedure, shortened: as §2
MGC-803 [16] = assay: Inhibition of DNA synthesis in human MGC-803 cells at 25 to 50 uM incubated for 24 hrs by EdU staining based fluorescence microscopic analysis; type: functional, cell-based; settings: dose 25-50 µM
MGC-803 [17] = assay: Induction of cell cycle arrest in human MGC-803 cells assessed as accumulation of cells at S phase at 25 uM incubated for 24 hrs by PI staining based flow cytometry (Rvb=28.00%); type: functional
MGC-803 [18] = assay: Induction of cell cycle arrest in human MGC-803 cells assessed as accumulation of cells at S phase at 50 uM incubated for 24 hrs by PI staining based flow cytometry (Rvb=28.00%); type: functional
MGC-803 [19] = assay: Induction of ferroptosis in human MGC-803 cells assessed as appearance of ruptured mitochondria at 5 uM incubated for 24 hrs by TEM analysis; type: functional, cell-based
Procedure, shortened: (§5)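 Cell samples prefixed in 3% glutaraldehyde, postfixed in 1% osmium tetroxide, dehydrated through graded acetone (30–100%), embedded in Epon812, cut into 60–90 nm ultrathin sections on copper grids, stained with uranyl acetate 10–15 min and lead citrate 1–2 min at room temperature, examined by TEM.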

MGC-803 [20] = assay: Induction of ferroptosis in human MGC-803 cells assessed as increase in mitochondrial membrane density at 5 uM incubated for 24 hrs by TEM analysis; type: functional, cell-based; procedure, shortened: as §5
[21] = tested on: calf thymus DNA (Bos taurus); assay: Competitive binding affinity to calf thymus DNA in presence of propidium iodide by fluorescence intercalator displacement assay

- IC50 (U-251 [2]): > 50 µM
- IC50 (MGC-803 [3]): > 50 µM
- IC50 (A549): > 50 µM
- half-life at 2 µM [7]: 36.6 min
- Activity [21]: Active
Structure (SMILES): CN(C)CCN1C(=O)c2cccc3c(N4CCN(C(=O)CCOCCOCCOCCOCCNC(=O)CCCCC5SCC6NC(=O)NC65)CC4)ccc(c23)C1=O (configuration not stated)
- Activity (MGC-803 [1]): 26.25%
- IC50 at 48 h [4]: > 50 µM
- IC50 at 48 h [5]: > 50 µM
- Activity (MGC-803 [6]): inactive
- Activity (MGC-803 [8]): Active
- inhibition in vivo at 48 mg/kg (MGC-803 [9]): 65.5%
- Activity [10]: Non-Toxic
- inhibition in vivo at 24 mg/kg (MGC-803 [11]): 39.6%
- inhibition in vivo at 24 mg/kg (U-251 [12]): 74.8%
- inhibition in vivo at 48 mg/kg (U-251 [13]): 76.2%
- Activity [14]: Non-Toxic
- Activity (MGC-803 [15]): Active
- inhibition (MGC-803 [16]): Active
- Activity (MGC-803 [17]): 22.7%
- Activity (MGC-803 [18]): 40.58%
- Activity (MGC-803 [19]): Active
- Activity (MGC-803 [20]): Active
